Consider one compound from ChEMBL document CHEMBL1124765, “Synthesis and biological properties of novel phosphotriesters: a new approach to the introduction of biologically active nucleotides into cells” (J Med Chem, 1990).

What all share (assay type): functional
Test [1] concerns Mus musculus. In words: Topical treatment of intracutaneous HSV-1(KOS) herpes simplex virus type 1 infection of Nu/nu mice for mean day of appearance of skin lesions and/or paralysis of the hind legs at 3% concentration (v/v in DMSO). The method in brief:
(§1)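 Inocula were TK⁻ HSV-1 at 10⁶ CCID50/0.05 mL or HSV-1 KOS at 10^4.7 PFU/0.05 mL. Test formulations in DMSO were applied topically four times daily for 5 days, starting at infection. Skin lesions, hind-leg paralysis and death were recorded daily for 28 (KOS) or 49 (TK⁻) days, with five mice per group.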

Test [2] relates to Human alphaherpesvirus 2. In words: Evaluated for the minimum inhibitory concentration (MIC) in primary rabbit kidney (PRK) by 50% against herpes simplex virus type-2 (HSV-2) with strains Lyons. Put shortly: (§2)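 Confluent primary rabbit kidney cell cultures infected with 100 CCID50 virus; after 1 h adsorption residual virus removed and cells incubated with varying compound concentrations. Cytopathogenicity scored when complete in infected untreated controls; MIC = concentration reducing virus-induced cytopathogenicity by 50%. Compounds tested as such or after preincubation in medium with 10% fetal calf serum, 24 h, 37 °C.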

The subject of test [3] is Human alphaherpesvirus 1. In words: Evaluated for the minimum inhibitory concentration (MIC) in primary rabbit kidney (PRK) by 50% against TK- herpes simplex virus type 1 (TK- HSV-1) with strain B2006. The method in brief: (§3)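 Confluent primary rabbit kidney cell monolayers were infected with 100 CCID50 of virus. After 1 h adsorption, residual virus was removed and cells were incubated with serial compound concentrations. Cytopathogenicity was scored once it reached completion in untreated infected controls. The endpoint was the concentration reducing virus-induced cytopathogenicity by 50%.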

Test [4] deals with Mus musculus. In words: Topical treatment of intracutaneous HSV-1(KOS) herpes simplex virus type 1 infection of Nu/nu mice for mean day of appearance of skin lesions and/or paralysis of the hind legs at 1% concentration (v/v in DMSO). The method in brief: as §1
The test system of test [5] is Mus musculus. In words: Topical treatment of intracutaneous TK- herpes simplex virus type 1 of strain VMW 1837 infection of Nu/nu mice for mean day of appearance of skin lesions and/or paralysis of the hind legs at 1% concentration (v/v in DMSO). Put shortly:
as §1

The subject of test [6] is Mus musculus. In words: Topical treatment of intracutaneous TK- herpes simplex virus type 1 of strain VMW 1837 infection of Nu/nu mice for mean day of appearance of skin lesions and/or paralysis of the hind legs at 3% concentration (v/v in DMSO). Put shortly:
as §1

In the next test the test system is Vaccinia virus. In words: Evaluated for the minimum inhibitory concentration (MIC) in primary rabbit kidney (PRK) by 50% against vaccinia virus. The following applies: Orthopoxvirus vaccinia. Put shortly:
as §3

For test [7], the system named is Mus musculus. In words: Topical treatment of intracutaneous HSV-1(KOS) herpes simplex virus type 1 infection of Nu/nu mice for mean day of appearance of skin lesions and/or paralysis of the hind legs at 0.3% concentration (v/v in DMSO). The method in brief:
as §1

In test [8] the test system is Mus musculus. In words: Topical treatment of intracutaneous TK- herpes simplex virus type 1 of strain VMW 1837 infection of Nu/nu mice for mean day of appearance of skin lesions and/or paralysis of the hind legs at 0.3% concentration (v/v in DMSO). The method in brief: as §1
Test [9] has as its system Human alphaherpesvirus 1. In words: Evaluated for the minimum inhibitory concentration (MIC) in primary rabbit kidney (PRK) by 50% against herpes simplex virus type-1 (HSV-1) with strains F. Put shortly: as §2
The test system of test [10] is Human alphaherpesvirus 1. In words: Evaluated for the minimum inhibitory concentration (MIC) in primary rabbit kidney (PRK) by 50% against TK- herpes simplex virus type 1 (TK- HSV-1) with strain VMW 1837. The method in brief: as §3
Test [11] relates to Vesicular stomatitis virus. In words: Evaluated for the minimum inhibitory concentration (MIC) in primary rabbit kidney (PRK) by 50% against vesicular stomatitis virus. The method in brief: as §3
In test [12] the test system is Human alphaherpesvirus 1. In words: Evaluated for the minimum inhibitory concentration (MIC) in primary rabbit kidney (PRK) by 50% against herpes simplex virus type-1 (HSV-1) with strains KOS. Put shortly: as §2
The test system of test [13] is Human alphaherpesvirus 2. In words: Evaluated for the minimum inhibitory concentration (MIC) in primary rabbit kidney (PRK) by 50% against herpes simplex virus type-2 (HSV-2) with strains 196. Put shortly:
as §2

For the next test, the species on record is Oryctolagus cuniculus. In words: Evaluated for the minimum cytotoxic concentration (MCC) upon preincubation of rabbit kidney cells in medium containing 10% fetal calf serum at 37 degree Celsius for 24 hr. The following applies: Oryctolagus cuniculus, kidney; read-out: MCC. The method in brief: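 Primary rabbit kidney cell cultures were exposed to compounds, some preincubated 24 h at 37 °C in medium with 10% fetal calf serum. The minimum cytotoxic concentration was the level causing a microscopically detectable change in normal cell morphology.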

The subject of test [14] is Human alphaherpesvirus 1. In words: Evaluated for the minimum inhibitory concentration (MIC) in primary rabbit kidney (PRK) by 50% against herpes simplex virus type-1 (HSV-1) with strains McIntyre. The method in brief: as §2
For test [15], the system named is Human alphaherpesvirus 2. In words: Evaluated for the minimum inhibitory concentration (MIC) in primary rabbit kidney (PRK) by 50% against herpes simplex virus type-2 (HSV-2) with strains G. Put shortly:
as §3

In brackets after ≈: the same amount, converted by molar mass.

Consider `O=c1[nH]c(=O)n([C@H]2C[C@H](O)[C@@H](CO)O2)cc1/C=C/Br` [BRIVUDINE], for which the “Mean day appearance of lesions” value was 9.4 with Mus musculus [1]; 9.4 in the test with Mus musculus [4]; 9.7 in the test on Mus musculus [5]; 10.8 in the test on Mus musculus [6]; 6.2 in the test with Mus musculus [7]; 8.8 in the test on Mus musculus [8]. Further, the MIC is 40 µg/mL (≈ 120 µM) with Human alphaherpesvirus 2 [2]; 200 µg/mL (≈ 600 µM) with Human alphaherpesvirus 1 [3]; 7 µg/mL (≈ 21 µM) with Vaccinia virus; 0.02 µg/mL (≈ 0.06 µM) in the test on Human alphaherpesvirus 1 [9]; 300 µg/mL (≈ 901 µM) with Human alphaherpesvirus 1 [10]; above 400 µg/mL in test [11]. Moreover, the MIC in the test on Human alphaherpesvirus 1 [12] turned out to be 0.02 µg/mL (≈ 0.06 µM); against Human alphaherpesvirus 2 [13], 150 µg/mL (≈ 450 µM); in the test on Human alphaherpesvirus 1 [14], 0.02 µg/mL (≈ 0.06 µM); with Human alphaherpesvirus 2 [15], 4 µg/mL (≈ 12 µM). The MCC in the test listed under Oryctolagus cuniculus was above 400 µg/mL.
